Source: PubChem BioAssay (Johns Hopkins Ion Channel Center)
Compounds with a hit are over-represented: about 3.7% of the library has one in this group of screens.
KCNK3 block: human KCNK3 channel inhibitors, primary screen, CHO cells, FluxOR thallium flux, B-score | FluxOR fluorescence; hits give low values | B-score at 10 µM | Potassium channel subfamily K member 3 (Homo sapiens), O14649 | actives 0.84% (n = 340,000);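 active means B-score under library mean minus 4 SD, starting fluorescence ratio at most library mean plus 5 SD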;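 further: more negative B-score means stronger inhibition of thallium flux through KCNK3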
Kir21 inh: inhibitors of mouse Kir2.1 inward-rectifier potassium channel; Inward rectifier potassium channel 2 (Mus musculus), P35561; HEK293-Kir2.1, FluxOR thallium flux fluorescence; hits give low values; B-score at 10 µM; actives 0.85% (n = 310,000); AID 1672, 2009;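 active means fluorescence ratio B-score at or below minus 3 SD of library scores, with starting-brightness B-score within 2 SD, cut at about -4.2 in these data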;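 further: channel flux triggered by added potassium and thallium sulfate stimulus; B-score of peak minus minimum fluorescence over baseline after thallium stimulus; more negative B-score means stronger Kir2.1 block with less thallium influx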
KCNK9 block: KCNK9 potassium channel inhibitors, primary screen, HEK293 cells, thallium flux; Potassium channel subfamily K member 9 (Homo sapiens), Q9NPC2; FluxOR thallium flux fluorescence; hits give low values; B-score at 10 µM; actives 1.2% (n = 310,000); AID 488922, 2010;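 active means ratio B-score over 3 SD below the library mean, with starting fluorescence within 5 SD of its mean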;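 further: negative B-score means less thallium flux so channel inhibition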
Target sequence (Q9NPC2 whole entry, looked up): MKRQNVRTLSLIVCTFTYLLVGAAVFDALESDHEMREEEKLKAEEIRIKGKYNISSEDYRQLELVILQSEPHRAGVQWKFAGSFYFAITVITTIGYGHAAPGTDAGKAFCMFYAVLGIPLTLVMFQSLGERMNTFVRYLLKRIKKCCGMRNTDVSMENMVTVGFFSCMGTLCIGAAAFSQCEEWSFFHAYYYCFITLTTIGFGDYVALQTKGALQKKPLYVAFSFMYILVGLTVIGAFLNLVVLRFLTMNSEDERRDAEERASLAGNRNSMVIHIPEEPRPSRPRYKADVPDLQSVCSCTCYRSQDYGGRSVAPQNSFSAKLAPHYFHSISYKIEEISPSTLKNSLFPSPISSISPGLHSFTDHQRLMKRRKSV
hERG rescue: hERG rescue from dofetilide block, primary screen, cell-based, CHO-hERG, FluxOR thallium flux, dofetilide IC70. dofetilide IC70 present. activation (rescue from dofetilide block), less the hit threshold, % at 10 µM. actives 0.51% (n = 310,000);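 active means activation above the mean of controls blocked by dofetilide plus 5 SD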;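 further: thallium influx through hERG after potassium depolarization seen as dye fluorescence rise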
KCNQ1 pot: potentiators or activators of KCNQ1 channel, primary screen, cell-based, thallium flux, high-throughput; AID 2648, 2010; actives 0.35% (n = 310,000); Potassium voltage-gated channel subfamily KQT member 1 (Homo sapiens), P51787; B-score at 10 µM; CHO-K1 KCNQ1, thallium flux FluxOR fluorescence; hits give high values;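 active means fluorescence ratio B-score, a plate-corrected score, at least three library SD, with initial intensity B-score within 5 SD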
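Assay system: stable KCNQ1 CHO-K1 line; medium: assay buffer, equal DMSO in all wells; timing: 90 min dye loading and 20 min compound exposure, both at room temperature; technique: kinetic FluxOR thallium fluorescence, 10-s 1-Hz baseline, 110-s post-stimulus read; read-out basis: B score of baseline-normalized fluorescence ratio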
KCNQ1 block: inhibitors of human KCNQ1 channel, primary screen, cell-based, thallium flux, high-throughput; Potassium voltage-gated channel subfamily KQT member 1 (Homo sapiens), P51787; CHO-K1 KCNQ1, FluxOR thallium flux fluorescence; hits give high values; B-score at 10 µM; actives 1.3% (n = 310,000); AID 2642, 2010;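 active means compounds whose thallium flux B-score, printed positive for inhibition, exceeds three library SD while starting fluorescence stays within three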;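 further: channel opened by potassium depolarization with thallium stimulus after 20 min compound exposure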
Active calls of the source: *.

`Cc1ccc(C(C)C)c(OCCCN(C)Cc2ccccc2)c1` gave KCNK3 block inactive, Kir21 inh -11.1*, KCNK9 block inactive, hERG rescue -15.9, KCNQ1 pot inactive and KCNQ1 block inactive.
For Cc1cc(SCC(=O)OCC(=O)N(CCC#N)c2ccccc2)nc2ccccc12 the results were KCNK3 block inactive, Kir21 inh 0.07, KCNK9 block inactive, hERG rescue -12.1, KCNQ1 pot inactive and KCNQ1 block inactive.
O=C(COC(=O)c1cccnc1Cl)NCc1ccc2c(c1)OCO2 was read as KCNK3 block inactive, Kir21 inh -0.37, KCNK9 block inactive, hERG rescue -10.9, KCNQ1 pot inactive and KCNQ1 block inactive.
For COc1cc(/C=N/NC(=O)c2ccc([N+](=O)[O-])cc2Cl)cc(Br)c1O the results were KCNK3 block inactive, Kir21 inh 0.93, KCNK9 block inactive, hERG rescue -5.7, KCNQ1 pot inactive and KCNQ1 block inactive.
CN(C)CCN(C(=O)c1cccc2ccccc12)c1nc2cc3c(cc2s1)OCO3 was read as KCNK3 block inactive, Kir21 inh 2.06, KCNK9 block inactive, hERG rescue -21.4, KCNQ1 pot inactive and KCNQ1 block 6*.
Screening Cc1nnc(NC(=O)c2sc3nc(-c4cccs4)cc(C(F)(F)F)c3c2N)s1 returned KCNK3 block inactive, Kir21 inh 0.02, KCNK9 block inactive, hERG rescue -18.6, KCNQ1 pot inactive and KCNQ1 block 6*.
Screening CCc1c(C2(O)CCCCC2)[nH]c2cnccc12 returned KCNK3 block inactive.
For O=C1NC(Cc2c[nH]c3ccccc23)C(=O)N1CCOc1ccc(F)cc1 (configuration not stated) the results were KCNK3 block inactive, Kir21 inh -5.26*, KCNK9 block inactive, hERG rescue -10.5, KCNQ1 pot inactive and KCNQ1 block inactive.
CN(Cc1ccccc1)c1ccc2nnc(-c3ccccc3)n2n1 was read as KCNK3 block inactive, Kir21 inh -5.17*, KCNK9 block inactive, hERG rescue -18.7, KCNQ1 pot inactive and KCNQ1 block inactive.
Screening C/C(=N\OCC(=O)Nc1ccc(OC(F)(F)F)cc1)c1ccc2c(c1)OCCO2 returned KCNK3 block inactive, Kir21 inh -0.02, KCNK9 block inactive, hERG rescue -5.8, KCNQ1 pot 10* and KCNQ1 block inactive.
Screening C=CCSc1nnc(-c2ccccc2N=Cc2c(C)[nH]n(-c3ccccc3)c2=O)c(=O)[nH]1 returned KCNK3 block inactive, Kir21 inh 1.4, KCNK9 block inactive, hERG rescue -22.3, KCNQ1 pot inactive and KCNQ1 block inactive.
Screening C[n+]1c(/C=C/c2ccc(O)cc2)ccc2ccccc21 returned KCNK3 block inactive, Kir21 inh -0.11, KCNK9 block inactive, hERG rescue -11.1, KCNQ1 pot inactive and KCNQ1 block inactive.
Screening O=C(CSc1nc2cc(Cl)ccc2s1)c1cc2ccccc2o1 returned KCNK3 block inactive, Kir21 inh 0.15, KCNK9 block inactive, hERG rescue -2.1, KCNQ1 pot 21* and KCNQ1 block inactive.
For CCOc1cc(C(=O)NCCC(=O)N2CCC3(CC2)NCCc2[nH]cnc23)cc(OCC)c1OCC the results were KCNK3 block inactive, Kir21 inh 1.9, KCNK9 block inactive, hERG rescue -7.2, KCNQ1 pot inactive and KCNQ1 block inactive.
For CC(=O)c1cnc(Nc2nc(C)c3cc(C)c(C)cc3n2)nc1C the results were KCNK3 block inactive, Kir21 inh 0.01, KCNK9 block inactive, hERG rescue 7.7*, KCNQ1 pot inactive and KCNQ1 block inactive.
For CCn1c(SCC(=O)Nc2nccs2)nnc1-c1cc2cccc(OC)c2o1 the results were KCNK3 block inactive, Kir21 inh -1.95, KCNK9 block inactive, hERG rescue -5.6, KCNQ1 pot inactive and KCNQ1 block inactive.
`Cc1ccc(NC(=S)Nc2ccc(S(=O)(=O)Nc3ncccn3)cc2)cc1Cl` gave Kir21 inh 0.41, KCNK9 block inactive, hERG rescue -14.4, KCNQ1 pot inactive and KCNQ1 block 10*.
c1ccc(-c2csc(N3CCOCC3)n2)cc1 was read as KCNK3 block inactive, Kir21 inh -1.79, KCNK9 block inactive, hERG rescue -10.8, KCNQ1 pot inactive and KCNQ1 block inactive.
For CCN(Cc1ccncc1)Cc1cn(C)nc1-c1ccc(Oc2ccccc2)cc1 the results were KCNK3 block inactive, Kir21 inh -1.4, KCNK9 block inactive, hERG rescue -14.3, KCNQ1 pot inactive and KCNQ1 block 6*.
CC(NC(=O)NC1CCCCC1)c1ccccc1 (configuration not stated) was read as KCNK3 block inactive, Kir21 inh 0.55, KCNK9 block inactive, hERG rescue 7.3*, KCNQ1 pot inactive and KCNQ1 block inactive.
Cc1ccc(C2(CCNCc3ccco3)CCOC(C(C)C)C2)cc1 (configuration not stated) was read as KCNK3 block inactive, Kir21 inh -4.28*, KCNK9 block inactive, hERG rescue -8.1, KCNQ1 pot inactive and KCNQ1 block inactive.
CCOC(=O)Cn1c(S(=O)(=O)Cc2ccc(Cl)cc2)nc(-c2ccccc2)c1-c1ccccc1 was read as KCNK3 block inactive, Kir21 inh -1.3, KCNK9 block -6.76*, hERG rescue -12.1, KCNQ1 pot inactive and KCNQ1 block inactive.
For COc1ccc(-c2cccc(CCC(=O)N3CCN(c4cc(C)ccc4C)CC3)c2)cc1 the results were KCNK3 block inactive.
CCOC(=O)c1oc2ccc3c(c2c1C)C(=O)CC1(CCN(C(=O)OCC)CC1)O3 was read as KCNK3 block inactive, Kir21 inh -2.43, KCNK9 block inactive, hERG rescue -3.1, KCNQ1 pot inactive and KCNQ1 block inactive.
For O=C(CSc1ncccn1)NCc1ccc2c(c1)OCO2 the results were KCNK3 block inactive, Kir21 inh 1.03, KCNK9 block inactive, hERG rescue -1.3, KCNQ1 pot inactive and KCNQ1 block inactive.
For COc1c(F)cc2[nH]c3c(c2c1F)CCNC3=O the results were KCNK3 block inactive, Kir21 inh 0.03, KCNK9 block inactive, hERG rescue -5.4, KCNQ1 pot inactive and KCNQ1 block inactive.
CC1c2cc3c(cc2CCN1C(=O)c1ccc(C(F)(F)F)cc1)OCCCO3 (configuration not stated) was read as KCNK3 block inactive, Kir21 inh -0.96, KCNK9 block -6.91*, hERG rescue -17.3, KCNQ1 pot inactive and KCNQ1 block inactive.
Screening CCN(CC)C(=O)c1sc2nc(-c3cccs3)cc(-c3ccc(Cl)cc3)c2c1N returned KCNK3 block inactive, Kir21 inh 0.19, KCNK9 block inactive, hERG rescue -7.2, KCNQ1 pot inactive and KCNQ1 block inactive.
`CCOC(=O)C1CCN(Cc2cccc(Oc3ccccc3)c2)CC1` gave KCNK3 block inactive, Kir21 inh -6.11*, KCNK9 block inactive, hERG rescue -7.4, KCNQ1 pot inactive and KCNQ1 block inactive.
